ChEMBL document CHEMBL3098086, “Synthesis and biological evaluation of α-triazolyl chalcones as a new type of potential antimicrobial agents and their interaction with calf thymus DNA and human serum albumin” (Eur J Med Chem, 2014)
≈ marks a conversion by molar mass, not a printed value.

Tests used:
[1] = test system: Candida albicans; experiment: Antifungal activity against Candida albicans ATCC 76615 after 24 hrs by micro broth dilution method; assay type: functional; conditions: ATCC 76615, 24 h
How it was run: (§1)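 Fungi: C. albicans ATCC 76615 and C. mycoderma ATCC 96918. MICs by two-fold broth microdilution in 96-well plates per NCCLS. Fluconazole served as positive control.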

[2] = test system: Candida; experiment: Antifungal activity against Candida mycoderma ATCC 96918 after 24 hrs by micro broth dilution method; assay type: functional; conditions: ATCC 96918, 24 h; how it was run: as §1
[3] = test system: Bacillus subtilis; experiment: Antibacterial activity against Bacillus subtilis ATCC 21216 after 24 hrs by twofold serial dilution method; assay type: functional; conditions: ATCC 21216, 24 h
How it was run: (§2)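 Bacterial strains: S. aureus ATCC 25923, B. subtilis ATCC 21216, M. luteus ATCC 4698, E. coli JM109, P. aeruginosa ATCC 27853, B. proteus ATCC 13315. MICs by two-fold broth microdilution in 96-well plates per NCCLS. Chloromycin and Norfloxacin served as positive controls.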

[4] = test system: Escherichia coli; experiment: Antibacterial activity against Escherichia coli JM109 after 24 hrs by twofold serial dilution method; assay type: functional; conditions: JM109, 24 h; how it was run: as §2
[5] = test system: Staphylococcus aureus; experiment: Antibacterial activity against methicillin-resistant staphylococcus aureus N315 after 24 hrs by twofold serial dilution method; assay type: functional; conditions: N315, 24 h
How it was run: (§3)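 Two-fold broth microdilution per NCCLS recommendations. The MIC was read as the minimum inhibitory concentration. Chloromycin and Norfloxacin served as positive controls. Strains were Bacillus typhi (Gram-negative panel) and methicillin-resistant S. aureus N315.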

[6] = test system: Staphylococcus aureus; experiment: Antibacterial activity against Staphylococcus aureus ATCC 25923 after 24 hrs by twofold serial dilution method; assay type: functional; conditions: ATCC 25923, 24 h; how it was run: as §2
[7] = test system: Bacillus; experiment: Antibacterial activity against Bacillus proteus ATCC 13315 after 24 hrs by twofold serial dilution method; assay type: functional; conditions: ATCC 13315, 24 h; how it was run: as §2
[8] = test system: Salmonella typhi; experiment: Antibacterial activity against Bacillus typhi after 24 hrs by twofold serial dilution method; assay type: functional, Salmonella enterica subsp. enterica serovar Typhi; conditions: Salmonella enterica; how it was run: as §3
[9] = test system: Micrococcus luteus; experiment: Antibacterial activity against Micrococcus luteus ATCC 4698 after 24 hrs by twofold serial dilution method; assay type: functional; conditions: ATCC 4698, 24 h; how it was run: as §2
[10] = test system: Pseudomonas aeruginosa; experiment: Antibacterial activity against Pseudomonas aeruginosa ATCC 27853 after 24 hrs by twofold serial dilution method; assay type: functional; conditions: ATCC 27853, 24 h; how it was run: as §2

Structure (SMILES)	MIC [1] [µg/mL]	MIC [2] [µg/mL]	MIC [3] [µg/mL]	MIC [4] [µg/mL]	MIC [5] [µg/mL]	MIC [6] [µg/mL]	MIC [7] [µg/mL]	MIC [8] [µg/mL]	MIC [9] [µg/mL]	MIC [10] [µg/mL]
CN(C)c1ccc(/C=C(/C(=O)c2ccc(F)cc2F)n2cncn2)cc1	16 (≈ 45.2 µM)	64 (≈ 181 µM)	64 (≈ 181 µM)	128 (≈ 361 µM)	32 (≈ 90.3 µM)	64 (≈ 181 µM)	64 (≈ 181 µM)	64 (≈ 181 µM)	64 (≈ 181 µM)	256 (≈ 722 µM)
O=C(/C(=C/c1ccc(Cl)cc1)n1cncn1)c1ccc(Cl)cc1	64 (≈ 186 µM)	64 (≈ 186 µM)	32 (≈ 93 µM)	16 (≈ 46.5 µM)	32 (≈ 93 µM)	32 (≈ 93 µM)	32 (≈ 93 µM)	16 (≈ 46.5 µM)	64 (≈ 186 µM)	8 (≈ 23.2 µM)
Cc1ccc(C(=O)/C(=C/c2ccccc2)n2cncn2)c(C)c1	128 (≈ 422 µM)	256 (≈ 844 µM)	128 (≈ 422 µM)	256 (≈ 844 µM)	64 (≈ 211 µM)	128 (≈ 422 µM)	128 (≈ 422 µM)	128 (≈ 422 µM)	256 (≈ 844 µM)	256 (≈ 844 µM)
Cc1ccc(/C=C(/C(=O)c2ccc(F)cc2F)n2cncn2)cc1	16 (≈ 49.2 µM)	16 (≈ 49.2 µM)	64 (≈ 197 µM)	32 (≈ 98.4 µM)	32 (≈ 98.4 µM)	32 (≈ 98.4 µM)	64 (≈ 197 µM)	64 (≈ 197 µM)	64 (≈ 197 µM)	16 (≈ 49.2 µM)
O=C(N[C@H](CO)[C@H](O)c1ccc([N+](=O)[O-])cc1)C(Cl)Cl [CHLORAMPHENICOL]	–	–	32 (≈ 99 µM)	32 (≈ 99 µM)	16 (≈ 49.5 µM)	16 (≈ 49.5 µM)	32 (≈ 99 µM)	32 (≈ 99 µM)	8 (≈ 24.8 µM)	32 (≈ 99 µM)
O=C(/C(=C/c1ccccc1)n1cncn1)c1ccc(Cl)cc1	16 (≈ 51.7 µM)	64 (≈ 207 µM)	64 (≈ 207 µM)	128 (≈ 413 µM)	32 (≈ 103 µM)	64 (≈ 207 µM)	64 (≈ 207 µM)	64 (≈ 207 µM)	64 (≈ 207 µM)	256 (≈ 826 µM)
Cc1ccc(C(=O)/C(=C/c2ccccc2)n2cncn2)cc1C	16 (≈ 52.7 µM)	256 (≈ 844 µM)	64 (≈ 211 µM)	16 (≈ 52.7 µM)	256 (≈ 844 µM)	256 (≈ 844 µM)	128 (≈ 422 µM)	128 (≈ 422 µM)	128 (≈ 422 µM)	128 (≈ 422 µM)
COc1ccc(/C=C(/C(=O)c2ccc(F)cc2F)n2cncn2)cc1	16 (≈ 46.9 µM)	32 (≈ 93.8 µM)	8 (≈ 23.4 µM)	16 (≈ 46.9 µM)	4 (≈ 11.7 µM)	8 (≈ 23.4 µM)	8 (≈ 23.4 µM)	32 (≈ 93.8 µM)	16 (≈ 46.9 µM)	16 (≈ 46.9 µM)
O=C(/C(=C/c1ccccc1)n1cncn1)c1ccc(F)cc1N1CCCC1	32 (≈ 88.3 µM)	256 (≈ 706 µM)	8 (≈ 22.1 µM)	8 (≈ 22.1 µM)	16 (≈ 44.1 µM)	16 (≈ 44.1 µM)	16 (≈ 44.1 µM)	4 (≈ 11 µM)	16 (≈ 44.1 µM)	16 (≈ 44.1 µM)
O=C(/C(=C/c1ccccc1)n1cncn1)c1ccc(F)cc1N1CCOCC1	128 (≈ 338 µM)	32 (≈ 84.6 µM)	32 (≈ 84.6 µM)	16 (≈ 42.3 µM)	128 (≈ 338 µM)	32 (≈ 84.6 µM)	32 (≈ 84.6 µM)	32 (≈ 84.6 µM)	64 (≈ 169 µM)	64 (≈ 169 µM)
